Structures are written as SMILES. ≈ marks a conversion by molar mass, not a printed value.

A short description of data set [1]: Clearance in rat at 0.5 mg/kg, iv or 1 mg/kg, po. The data set is classed as ADME, organism-based. As to conditions: in vivo. The method, boiled down: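 Rat dosed iv at 0.5 mpk or po at 1 mpk, each as a solution in PEG400/H2O (60:40 (v/v)).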
A short description of data set [2]: Intrinsic clearance in rat hepatocytes after 120 mins by LC-MS/MS analysis. In kind it is ADME, cell-based, Hepatocyte. As to conditions: read-out: CLH.
Data set [3] is described as follows: Intrinsic clearance in human hepatocytes after 120 mins by LC-MS/MS analysis. In kind it is ADME, cell-based, Hepatocyte. As to conditions: read-out: CLH.
A short description of data set [4]: Apparent permeability in MDCK cells. The data set is classed as ADME, cell-based, Canis lupus familiaris. As to conditions: dog.
A short description of data set [5]: Solubility of the compound in FaSSIF solution at 100 uM after overnight incubation by UPLC/DAD analysis. In kind it is physicochemical.
Data set [6] has as its target Stimulator of interferon genes protein (Homo sapiens, UniProt Q86WV6). Kind of data set: Displacement of [3H]cGAMP from full length human HAQ STING expressed in Trichopulsia ni membranes preincubated for 30 mins followed by [3H]cGAMP addition and measured after 60 mins by scintillation counting method. In kind it is cell membranes. (In general: Loss of bound radioactivity is the signal in a displacement assay; it reports binding, not function.)

Sequence of Stimulator of interferon genes protein (Q86WV6 whole entry, looked up): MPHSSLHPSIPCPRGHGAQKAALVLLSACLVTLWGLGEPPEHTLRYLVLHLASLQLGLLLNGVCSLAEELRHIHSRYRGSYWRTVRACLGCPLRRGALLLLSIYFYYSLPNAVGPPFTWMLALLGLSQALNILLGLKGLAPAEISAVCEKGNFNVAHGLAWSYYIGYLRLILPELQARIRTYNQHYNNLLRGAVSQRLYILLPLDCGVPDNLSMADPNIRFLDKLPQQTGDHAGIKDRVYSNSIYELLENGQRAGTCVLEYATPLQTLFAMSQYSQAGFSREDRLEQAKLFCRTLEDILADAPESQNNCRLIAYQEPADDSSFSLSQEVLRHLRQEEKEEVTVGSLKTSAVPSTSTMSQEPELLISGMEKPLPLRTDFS

The compound `CC(C)(C)c1ccc(N2C(=O)c3ccccc3[C@H](C(=O)O)[C@H]2c2ccc3c(c2)OCCO3)cc1Cl` gave a clearance in data set [1] of 38 mL/min/kg. Further, the CLint scaled worked out at 158 mL/min/kg in data set [2] and 28 mL/min/kg in data set [3]. Also, the Papp (in general, a coefficient for how fast a substance crosses the barrier) in data set [4] turned out to be 9 ×10⁻⁶ cm/s. Besides, the solubility (in general, how much of the substance goes into solution per volume) at 100 µM in data set [5] is 151 µM (≈ 74.3 µg/mL).
For `CC(C)(C)c1ccc(N2C(=O)c3cc(F)ccc3[C@H](CC(=O)O)[C@H]2c2ccc3c(c2)OCCO3)cc1Cl` the same measures were 45 mL/min/kg, 240 mL/min/kg, 31 mL/min/kg, 18 ×10⁻⁶ cm/s and 187 µM (≈ 98 µg/mL).
As for `O=C(O)[C@H]1c2ccccc2C(=O)N(c2ccc3c(c2)CCC3)[C@@H]1c1ccc(Oc2ccccc2)cc1` (racemic), in data set [6], the IC50 (as a rule, the concentration that inhibits the measured activity by half) was above 20 µM.
Same read-out and setting: next, `O=C(O)[C@H]1c2ccccc2C(=O)N(c2ccc3c(c2)CCC3)[C@@H]1c1ccc2c(c1)OC(F)(F)O2` (racemic): above 20 µM; `N#Cc1ccc([C@@H]2[C@@H](C(=O)O)c3ccccc3C(=O)N2c2ccc3c(c2)CCC3)cc1` (racemic): above 20 µM; `CC(C)c1ccc(N2C(=O)c3ccccc3[C@H](C(=O)O)[C@H]2c2ccc3ccccc3c2)cc1` (racemic): above 20 µM.
Same read-out and setting: next, `CN(C)c1ccc([C@@H]2[C@@H](C(=O)O)c3ccccc3C(=O)N2c2ccc3c(c2)CCC3)cc1` (racemic): above 20 µM.

The values above are taken from ChEMBL document CHEMBL4382292, “Discovery of a Novel cGAMP Competitive Ligand of the Inactive Form of STING” (ACS Med Chem Lett, 2019).
